# Results published in ChEMBL document CHEMBL2176900, “Design and synthesis of a novel series of bicyclic heterocycles as potent γ-secretase modulators” (J Med Chem, 2012).
# Key:
# [1] = target: T1, Neuromedin-K receptor (Homo sapiens) (UniProt P29371); assay: Inhibition of NK3 receptor at 10 uM
# T1 sequence (whole entry): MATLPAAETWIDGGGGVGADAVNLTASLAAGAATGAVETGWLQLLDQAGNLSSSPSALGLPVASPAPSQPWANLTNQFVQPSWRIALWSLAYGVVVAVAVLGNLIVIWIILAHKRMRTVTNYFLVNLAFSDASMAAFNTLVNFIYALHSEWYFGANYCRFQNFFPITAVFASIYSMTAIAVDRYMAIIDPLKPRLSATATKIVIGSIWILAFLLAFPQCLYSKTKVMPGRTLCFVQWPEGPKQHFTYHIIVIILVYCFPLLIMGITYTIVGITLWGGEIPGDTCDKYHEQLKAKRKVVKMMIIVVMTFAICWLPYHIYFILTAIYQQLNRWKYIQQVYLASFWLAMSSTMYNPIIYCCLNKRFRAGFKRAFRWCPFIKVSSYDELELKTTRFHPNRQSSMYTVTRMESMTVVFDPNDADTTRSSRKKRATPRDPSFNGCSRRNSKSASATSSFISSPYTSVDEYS
# MDR1 = assay: Apparent permeability from basal to apical side of pig LLCPK1 cells expressing MDR1; format: ADME, cell-based, Sus scrofa; conditions: LLC-PK1
# [2] = Drug metabolism in dog liver microsomes at 1 uM after 15 mins by ion-trap mass spectrophotometry; format: ADME, Canis lupus familiaris, Microsome; conditions: read-out: Drug metabolism
# Rattus norvegicus [3] = assay: Antialzheimer activity in Sprague-Dawley rat assessed as amyloid beta 40 level in brain at 10 mg/kg, po at 4 hrs by ELISA relative to control; format: functional
# How it was run: (§1)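 Male Sprague-Dawley rats (180-220 g), fasted overnight, were given 10 mg/kg by gastric intubation as a 5 mg/mL suspension in 0.5% methocellulose. At 2, 4, 7 and 25 h, 50 μL CSF was taken from the cisterna magna under isoflurane, then brain was collected. Aβ37/38/40/42 were measured by MesoScale Discovery sandwich immunoassays. Results are mean % change versus T = 0 h, n = 5.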
# Rattus norvegicus [4] = assay: Antialzheimer activity in Sprague-Dawley rat assessed as amyloid beta 38 level in CSF at 10 mg/kg, po at 4 hrs by ELISA relative to control; format: functional; how it was run: as §1
# Mus musculus [5] = assay: Inhibition of gamma-secretase in CD1 mouse assessed as total amyloid beta level in brain at 10 mg/kg, po at 4 hrs by ELISA relative to control; format: functional; design: scale not given: the % may be the effect or the level left
# How it was run: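 Fasted male CD1 SPF mice were dosed orally at 10 or 30 mg/kg in 20% Captisol. Right hemisphere was homogenized in 0.4% DEA/50 mM NaCl and the high-speed supernatant neutralized. Aβtotal ELISA used N-terminal JRF/rAβ/2 capture, biotinylated 4G8 and streptavidin-peroxidase, then a fluorogenic substrate (ex 320/em 420 nm). Standards spanned 10000–0.3 pg/mL. Values are % change vs T = 0 h, n = 4.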
# Rattus norvegicus [6] = assay: Antialzheimer activity in Sprague-Dawley rat assessed as amyloid beta 42 level in CSF at 10 mg/kg, po at 7 hrs by ELISA relative to control; format: functional; how it was run: as §1
# [7] = Plasma concentration in beagle dog at 20 mg/kg, po at 8 hrs; format: ADME, organism-based, Canis lupus familiaris; design: dose 20 mg/kg, route oral
# hERG (KCNH2) = hERG (KCNH2) (Homo sapiens, UniProt Q12809); assay: Inhibition of human ERG at 3 uM by patch clamp assay
# How it was run: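 Potassium membrane current was recorded with an automated patch-clamp system at 3 μM, with a vehicle control.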
# [8] = Plasma concentration in CD1 mouse at 30 mg/kg, po at 8 hrs by LC-MS/MS analysis; format: ADME, organism-based; design: dose 30 mg/kg, route oral
# How it was run: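 Mice received a single 10 or 30 mg/kg oral dose. Plasma was sampled at several time points up to 48 h, with EDTA plasma obtained by centrifugation at 1900g, 10 min, 4 °C. Compound was quantified by LC-MS/MS, n = 4.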
# Rattus norvegicus [9] = assay: Antialzheimer activity in Sprague-Dawley rat assessed as amyloid beta 42 level in brain at 10 mg/kg, po at 7 hrs by ELISA relative to control; format: functional; how it was run: as §1
# [10] = Plasma concentration in CD1 mouse at 30 mg/kg, po at 4 hrs by LC-MS/MS analysis; format: ADME, organism-based; design: dose 30 mg/kg, route oral
# How it was run: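 Single oral dose to overnight-fasted male CD1 mice in 20% Captisol suspension. Plasma was taken at 4 h by decapitation into EDTA tubes and spun at 1900g for 10 min at 4 °C. Compound was measured by a qualified LC-MS/MS method. Values are geometric means of at least four runs.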
# [11] = Thermodynamic solubility in 0.01N HCl; conditions: read-out: Therm_solubility
# Rattus norvegicus [12] = assay: Antialzheimer activity in Sprague-Dawley rat assessed as amyloid beta 37 level in brain at 10 mg/kg, po at 25 hrs by ELISA relative to control; format: functional; how it was run: as §1
# [13] = Thermodynamic solubility in buffer at pH 4; format: physicochemical; conditions: read-out: Therm_solubility
# How it was run: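 Thermodynamic solubility was measured in pH 4.0 and pH 7.4 buffers, 0.01 N HCl, and fasted-state and fed-state simulated intestinal fluids (FaSSIF, FeSSIF). Results are in […].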
# Rattus norvegicus [14] = assay: Antialzheimer activity in Sprague-Dawley rat assessed as amyloid beta 40 level in CSF at 10 mg/kg, po at 7 hrs by ELISA relative to control; format: functional; how it was run: as §1
# Cytochrome P450 3A4 = Cytochrome P450 3A4 (Homo sapiens, UniProt P08684); assay: Inhibition of CYP3A4 in human liver microsomes using midazolam as substrate; format: ADME, Microsome
# [15] = Plasma concentration in beagle dog at 20 mg/kg, po at 4 hrs; format: ADME, organism-based, Canis lupus familiaris; design: dose 20 mg/kg, route oral
# [16] = Fraction unbound in human plasma; format: ADME, cell-free
# [17] = Plasma concentration in Sprague-Dawley rat at 10 mg/kg, po at 4 hrs by LC-MS/MS analysis; format: ADME, organism-based; design: dose 10 mg/kg, route oral
# How it was run: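 Overnight-fasted male Sprague-Dawley rats (180–220 g) were given 10 mg/kg by gastric intubation of a 5 mg/mL suspension in 0.5% methocellulose. Blood was collected after decapitation at 2, 4, 7 and 25 h under isoflurane anaesthesia. Plasma compound was measured as in the mouse assay, n = 5.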
# Mus musculus [18] = assay: Antialzheimer activity in CD1 mouse assessed as reduction in amyloid beta 42 level in brain at 30 mg/kg, po at 4 hrs by ELISA relative to control; format: functional
# How it was run: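 Screening used fasted male CD1 mice dosed once orally at 30 mg/kg as a suspension in 20% Captisol in water. Mice were killed at 4 h. Aβ42 in the DEA-soluble hemisphere extract was measured by sandwich ELISA. Values are the mean of at least six animals, as % lowering versus untreated mice; a reduction above 20% counts as significant.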
# Mus musculus [19] = assay: Antialzheimer activity in CD1 mouse assessed as amyloid beta 38 level in brain at 30 mg/kg, po at 4 hrs by ELISA relative to control; format: functional
# How it was run: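 Male CD1 SPF mice, fasted overnight, got a single oral dose of 10 or 30 mg/kg. At each time point the right brain hemisphere was homogenized in 0.4% DEA/50 mM NaCl with protease inhibitors and spun at 221300g for 50 min. The supernatant was neutralized with Tris-HCl pH 6.8. Aβ38 or Aβ42 was read by sandwich ELISA with a fluorogenic peroxidase substrate (ex 320/em 420 nm). Results are mean % change versus T = 0 h, n = 4.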
# hERG (KCNH2), sequence (Q12809 whole entry): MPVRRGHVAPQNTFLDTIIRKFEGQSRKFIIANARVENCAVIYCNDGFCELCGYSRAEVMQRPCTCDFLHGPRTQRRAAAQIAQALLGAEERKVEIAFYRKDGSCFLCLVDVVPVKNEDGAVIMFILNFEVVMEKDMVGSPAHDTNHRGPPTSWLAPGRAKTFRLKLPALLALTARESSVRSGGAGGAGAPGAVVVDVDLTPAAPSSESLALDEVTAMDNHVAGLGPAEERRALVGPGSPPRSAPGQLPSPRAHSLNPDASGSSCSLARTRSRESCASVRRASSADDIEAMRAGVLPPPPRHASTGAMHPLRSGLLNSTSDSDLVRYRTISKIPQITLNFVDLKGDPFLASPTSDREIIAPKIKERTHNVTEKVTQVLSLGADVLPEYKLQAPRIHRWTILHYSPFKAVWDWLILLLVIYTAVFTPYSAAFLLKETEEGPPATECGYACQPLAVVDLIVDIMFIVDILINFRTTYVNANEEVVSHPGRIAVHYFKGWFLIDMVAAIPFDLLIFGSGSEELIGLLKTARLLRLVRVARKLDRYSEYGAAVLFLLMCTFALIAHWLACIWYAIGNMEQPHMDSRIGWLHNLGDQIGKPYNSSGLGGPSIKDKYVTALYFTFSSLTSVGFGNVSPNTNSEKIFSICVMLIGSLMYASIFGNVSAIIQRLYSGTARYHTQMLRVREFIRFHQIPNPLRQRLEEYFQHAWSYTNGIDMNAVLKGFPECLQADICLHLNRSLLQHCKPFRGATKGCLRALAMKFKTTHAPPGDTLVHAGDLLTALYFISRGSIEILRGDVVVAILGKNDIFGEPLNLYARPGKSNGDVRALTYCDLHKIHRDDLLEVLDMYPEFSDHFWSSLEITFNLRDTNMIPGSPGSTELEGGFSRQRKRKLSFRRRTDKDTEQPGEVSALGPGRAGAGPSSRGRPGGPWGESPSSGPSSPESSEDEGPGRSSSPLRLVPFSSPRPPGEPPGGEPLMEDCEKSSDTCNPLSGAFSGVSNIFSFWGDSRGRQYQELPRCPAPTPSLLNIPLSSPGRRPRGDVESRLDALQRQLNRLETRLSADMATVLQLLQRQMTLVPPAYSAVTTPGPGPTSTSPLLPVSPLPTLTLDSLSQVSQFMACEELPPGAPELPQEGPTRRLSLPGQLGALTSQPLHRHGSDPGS
# Cytochrome P450 3A4, sequence (P08684 whole entry): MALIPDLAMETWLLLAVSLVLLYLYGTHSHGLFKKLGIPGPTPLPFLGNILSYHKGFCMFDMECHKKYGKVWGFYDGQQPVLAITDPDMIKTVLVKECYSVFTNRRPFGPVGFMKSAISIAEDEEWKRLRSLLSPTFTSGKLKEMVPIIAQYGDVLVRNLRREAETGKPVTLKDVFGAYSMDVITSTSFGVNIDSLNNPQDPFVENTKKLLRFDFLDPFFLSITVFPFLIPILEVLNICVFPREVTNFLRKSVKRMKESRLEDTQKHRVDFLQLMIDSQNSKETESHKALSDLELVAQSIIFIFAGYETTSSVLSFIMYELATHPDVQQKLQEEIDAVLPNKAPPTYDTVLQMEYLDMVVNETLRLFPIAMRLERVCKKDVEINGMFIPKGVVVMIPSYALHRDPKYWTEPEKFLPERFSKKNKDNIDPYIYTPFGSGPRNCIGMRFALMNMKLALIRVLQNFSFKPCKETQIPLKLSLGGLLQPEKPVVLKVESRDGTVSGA
structure (smiles),measurement,setting,value
COc1nc(Nc2cccc3c2nc(-c2ccc(F)cc2)n3C)ccc1-n1cnc(C)c1,inhibition,[1],71%
same,Papp B→A,MDR1,4 ×10⁻⁶ cm/s
same,"metabolised at 0.25 h, 1 µM",[2],37%
same,Activity,Rattus norvegicus [3],64%
same,Activity,Rattus norvegicus [4],179%
same,Activity,Mus musculus [5],94%
same,Activity,Rattus norvegicus [6],57%
same,concentration at 8 h,[7],1.7 µM
same,inhibition at 3 µM,hERG (KCNH2),30%
same,concentration at 8 h,[8],10.5 µM
same,Activity,Rattus norvegicus [9],63%
same,concentration at 4 h,[10],19.5 µM
same,solubility thermodynamic,[11],1170 µg/mL
same,Activity,Rattus norvegicus [12],128%
same,solubility thermodynamic,[13],< 1 µg/mL
same,Activity,Rattus norvegicus [14],56%
same,IC50,Cytochrome P450 3A4,8.7 µM
same,concentration at 4 h,[15],4.1 µM
same,fraction unbound,[16],0.0013
same,concentration at 4 h,[17],4.4 µM
same,inhibition in vivo at 30 mg/kg,Mus musculus [18],62%
same,Activity,Mus musculus [19],165%
